Results on 1 compound are retold here after ChEMBL document CHEMBL4616666, “Discovery of SHP2-D26 as a First, Potent, and Effective PROTAC Degrader of SHP2 Protein” (J Med Chem, 2020).

One may read the IC50 as the concentration that inhibits the measured activity by half. Broadly, the DC50 is the concentration at which degradation of the target reaches its halfway point. Usually inhibition stands for how much of the control response was suppressed.

In series [1] the target is T1, von Hippel-Lindau disease tumor suppressor/Tyrosine-protein phosphatase non-receptor type 11 (Homo sapiens, UniProt Q06124+P40337). Briefly: Protac activity at VHL1/SHP2 in human KYSE520 cells assessed as induction of SHP2 degradation at 0.1 uM measured after 3 hrs in presence of proteasome inhibitor MG132 by Western blot analysis. It is filed as cell-based. In outline: (§1)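 KYSE520 cells in RPMI 1640 + 10% FBS were pretreated 1 h with VHL-1 ligand (10 μM), SHP2 inhibitor (10 μM), MLN4924 (0.5 μM) or MG132, then given degrader at 0.1 μM for 3 h. Cells were lysed in RIPA with protease/phosphatase inhibitors and run on 4–12% SDS–PAGE/PVDF Western blot for SHP2, with GAPDH as loading control.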
Background: In western blotting, separated proteins are transferred to a membrane and probed.
Target sequence in this assay (P40337 whole entry partner, one chain of several): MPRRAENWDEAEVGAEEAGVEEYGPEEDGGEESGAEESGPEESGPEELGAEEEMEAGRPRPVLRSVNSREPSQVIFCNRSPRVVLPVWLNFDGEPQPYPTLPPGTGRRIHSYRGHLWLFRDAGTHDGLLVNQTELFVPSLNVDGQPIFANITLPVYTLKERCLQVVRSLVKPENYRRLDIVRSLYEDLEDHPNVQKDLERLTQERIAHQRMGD

The subject of series [2] is KYSE-520 cell line. Briefly: Growth inhibition of human KYSE520 cells measured after 4 days by WST8 assay. Conditions: KYSE-520, 96 h.
Series [3] concerns the target T1, von Hippel-Lindau disease tumor suppressor/Tyrosine-protein phosphatase non-receptor type 11. In words: Protac activity at VHL1/SHP2 in human MV4-11 cells assessed as reduction in ERK phosphorylation at 100 nM measured after 48 hrs by Western blot analysis relative to control. Further details: scale not given: the % may be the effect or the level left. In kind it is cell-based.
Target sequence in this assay (P40337 whole entry partner, one chain of several): as above

For series [4] the target is unchanged. In words: Protac activity at VHL1/SHP2 in human KYSE520 cells assessed as induction of SHP2 degradation at 0.1 uM measured after 6 hrs by Western blot analysis relative to control. It is filed as cell-based. The method, boiled down: (§2)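 KYSE520 cells in RPMI 1640 + 10% FBS, 37 °C, 5% CO2, were exposed to degrader for 6 h. SHP2 was measured by Western blot and densitometry, with background-subtracted band normalized to net GAPDH band. Values are the average of three independent experiments.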
Target sequence in this assay (P40337 whole entry partner, one chain of several): as above

For series [5] the target is unchanged. Briefly: Protac activity at VHL1/SHP2 in human MV4-11 cells assessed as induction of SHP2 degradation at 100 nM measured after 4 to 8 hrs by Western blot analysis. In kind it is cell-based. In outline: (§3)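 Kinetics: cells were seeded overnight in 6-well plates, then given degrader at 100 nM for 2, 4, 8, 12 and 24 h. Harvested cells were lysed in RIPA with protease/phosphatase inhibitors and SHP2 was read by Western blot against GAPDH loading control. KYSE520 were grown in RPMI 1640 and MV4;11 in IMDM, both with 10% FBS.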
Target sequence in this assay (P40337 whole entry partner, one chain of several): as above

Series [6] shares this target. In words: Protac activity at VHL1/SHP2 in human MV4-11 cells assessed as reduction in ERK phosphorylation measured after 48 hrs by Western blot analysis. It is filed as cell-based.
Target sequence in this assay (P40337 whole entry partner, one chain of several): as above
Series [7] has as its system MV4-11. In words: Potency index, ratio of SHP099 IC50 to test compound IC50 for growth inhibition of human MV4-11 cells. In kind it is functional.
Series [8] deals with T1, von Hippel-Lindau disease tumor suppressor/Tyrosine-protein phosphatase non-receptor type 11. Briefly: Protac activity at VHL1/SHP2 in human MV4-11 cells assessed as induction of SHP2 degradation measured after 12 hrs by Western blot analysis. It is filed as cell-based. The method, boiled down: (§4)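 Dose–response: KYSE520 (RPMI 1640) or MV4;11 (IMDM) cells, with 10% FBS, were treated across a concentration range for 12 h. SHP2 was measured by Western blot and densitometry, normalized to GAPDH band density.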

Series [9] deals with KYSE-520 cell line. Briefly: Potency index, ratio of SHP099 IC50 to test compound IC50 for growth inhibition of human KYSE520 cells. It is filed as functional.
The target in series [10] is T1, von Hippel-Lindau disease tumor suppressor/Tyrosine-protein phosphatase non-receptor type 11. In words: Protac activity at VHL1/SHP2 in human KYSE520 cells assessed as induction of SHP2 degradation at 0.1 uM measured after 3 hrs in presence of VHL-1 ligand by Western blot analysis. It is filed as cell-based. The method, boiled down:
as §1
Target sequence in this assay (P40337 whole entry partner, one chain of several): as above

The target is the same in series [11]. In words: Protac activity at VHL1/SHP2 in human MV4-11 cells assessed as induction of SHP2 degradation at 0.1 uM measured after 24 hrs by Western blot analysis relative to control. In kind it is cell-based. In outline: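 MV4;11 cells in IMDM + 10% FBS were exposed to degrader for 24 h. SHP2 was quantified by Western blot densitometry, with background-subtracted band divided by net GAPDH loading-control band. Average of three independent experiments.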

Series [12] addresses T2, Tyrosine-protein phosphatase non-receptor type 11 (Homo sapiens) (UniProt Q06124).
T2 sequence (whole entry): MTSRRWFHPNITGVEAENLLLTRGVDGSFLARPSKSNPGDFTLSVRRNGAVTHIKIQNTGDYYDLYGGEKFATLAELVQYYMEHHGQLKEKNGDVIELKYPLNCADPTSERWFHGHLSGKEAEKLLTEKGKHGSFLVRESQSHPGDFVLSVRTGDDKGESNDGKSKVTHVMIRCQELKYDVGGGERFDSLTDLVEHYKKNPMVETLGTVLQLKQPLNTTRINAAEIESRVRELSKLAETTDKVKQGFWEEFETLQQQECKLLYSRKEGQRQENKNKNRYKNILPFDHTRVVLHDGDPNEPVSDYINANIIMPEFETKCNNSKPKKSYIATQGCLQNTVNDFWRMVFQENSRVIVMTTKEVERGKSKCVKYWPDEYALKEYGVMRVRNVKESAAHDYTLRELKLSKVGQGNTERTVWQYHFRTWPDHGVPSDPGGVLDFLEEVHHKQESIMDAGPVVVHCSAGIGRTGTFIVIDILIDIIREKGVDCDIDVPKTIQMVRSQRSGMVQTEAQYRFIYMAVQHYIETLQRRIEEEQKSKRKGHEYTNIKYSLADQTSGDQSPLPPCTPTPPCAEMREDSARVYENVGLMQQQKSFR
In words: Inhibition of SHP2 in human MV4-11 cells assessed as reduction in ERK phosphorylation at >3000 nM measured after 48 hrs by Western blot analysis relative to control. It is filed as cell-based.

Series [13] concerns the target T1, von Hippel-Lindau disease tumor suppressor/Tyrosine-protein phosphatase non-receptor type 11. Briefly: Protac activity at VHL1/SHP2 in human KYSE520 cells assessed as induction of SHP2 degradation at 1 uM measured after 6 hrs by Western blot analysis relative to control. It is filed as cell-based. The method, boiled down:
as §2

Series [14] has the same target. In words: Protac activity at VHL1/SHP2 in human KYSE520 cells assessed as reduction in ERK phosphorylation at 100 nM measured after 48 hrs by Western blot analysis. In kind it is cell-based.
Series [15] is described as follows: Aqueous solubility of the compound. It is filed as physicochemical. To be noted: buffer.
Series [16] concerns the target T1, von Hippel-Lindau disease tumor suppressor/Tyrosine-protein phosphatase non-receptor type 11. Briefly: Protac activity at VHL1/SHP2 in human KYSE520 cells assessed as induction of SHP2 degradation at 100 nM measured after 8 hrs by Western blot analysis relative to control. In kind it is cell-based. The method, boiled down: as §3
Series [17] has as its system MV4-11. Briefly: Growth inhibition of human MV4-11 cells measured after 4 days by WST8 assay. To be noted: MV4-11, 96 h. Background: Tetrazolium assays rely on reduction of a dye to a coloured formazan, in cell work by metabolically active cells.
For series [18], the target named is T1, von Hippel-Lindau disease tumor suppressor/Tyrosine-protein phosphatase non-receptor type 11. In words: Protac activity at VHL1/SHP2 in human KYSE520 cells assessed as induction of SHP2 degradation measured after 12 hrs by Western blot analysis. It is filed as cell-based. The method, boiled down:
as §4

For series [19] the target is unchanged. Briefly: Protac activity at VHL1/SHP2 in human KYSE520 cells assessed as induction of SHP2 degradation at 100 nM measured within 4 hrs by Western blot analysis. It is filed as cell-based. In outline: as §3
The target is the same in series [20]. In words: Protac activity at VHL1/SHP2 in human KYSE520 cells assessed as induction of SHP2 degradation at 0.1 uM measured after 3 hrs in presence of E1 inhibitor MLN4924 by Western blot analysis. In kind it is cell-based. In outline: as §1
Series [21] has the same target. In words: Protac activity at VHL1/SHP2 in human KYSE520 cells assessed as induction of SHP2 degradation at 0.1 uM measured after 3 hrs in presence of SHP2 inhibitor by Western blot analysis. In kind it is cell-based. The method, boiled down:
as §1

Series [22] shares this target. In words: Protac activity at VHL1/SHP2 in human KYSE520 cells assessed as reduction in ERK phosphorylation measured after 48 hrs by Western blot analysis. It is filed as cell-based.

Activity calls are given as the source filed them. No cut-off for these calls is given here.

Turning to `Cc1ncsc1-c1ccc([C@H](C)NC(=O)[C@@H]2C[C@@H](O)CN2C(=O)[C@@H](NC(=O)CCCCCCCCN2CCN(C(=O)CCC(=O)Nc3cccc(Sc4ncc(N5CCC(C)(N)CC5)nc4N)c3Cl)CC2)C(C)(C)C)cc1` (single isomer, unassigned), the result in [1], in series [10], in series [20] and in series [21] was inactive. In addition, the figures for the concentration for half-maximal inhibition (IC50) in the series on KYSE-520 cell line [2] and in the series with MV4-11 [17] were 660 nM and 9.9 nM, respectively. Moreover, the Activity is 100% in series [3]; > 95% in series [4]; “Dose-dependent effect” in series [6]; “Dose-dependent effect” in series [8]; > 95% in series [11]; > 95% in series [13]. Moreover, the Activity in [16] is 100%; in [18] it was “Dose-dependent effect”; in [22], “Dose-dependent effect”. Further, the result in series [5], in [14] and in series [19] was Active. For the same compound, the “Ratio IC50” value is recorded as 100 in the series with MV4-11 [7] and 28 in the series with KYSE-520 cell line [9]. Also, the 50% degradation concentration (DC50) in [8] stood at 2.6 nM; in [18], 6 nM. The inhibition in series [12] was 100%. The solubility entry in series [15] is reported as “Soluble”.
